# T cruzi inh: blocks replication of Trypanosoma cruzi; T. cruzi beta-gal in NIH3T3, luminescence, 90 h; inhibition, % (concentration not given with the values); actives 1.4% (n = 300,000);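 active = mean inhibition across valid replicates above about 55%, limit read from the data; inconclusive = mean below that limit but half or more replicates reach it; inactive = mean below it, under half of replicates reach it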;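 note: signal also drops with host cell toxicity which is not excluded here; 0% = plate median of DMSO wells and 100% = zero luminescence signal; higher percent means less beta-gal luminescence so fewer parasites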
#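 System – NIH/3T3 host cells with β-galactosidase reporter T. cruzi · Doses – single 50 nL compound addition per well in DMSO · Reagent – 5000 T. cruzi trypomastigotes/well · Medium – Low-serum DMEM with 2% FBS · Timing – ≥90 h infection period, 3 h prior cell attachment · Evaluation – parasite load inhibition, % · Technique – GalScreen luminescence, 60 min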
# CSC inhib: blocks cancer stem cells; cancer stem cell-like cells viability, luminescence; inhibition, % at 7.5 µM; actives 1.1% (n = 300,000); in the data active = inhibition above about 75%; inconclusive = no clear call, values can overlap the other calls; tested in HMLE shEcad cells
# H9c2 TAG inh: triacylglycerol accumulation inhibition; AID 651582; inhibition, % at 12.5 µM; actives 0.66% (n = 230,000); H9c2 cells, Nile Red lipid (TAG) fluorescence; cells loaded with 200 µM oleic acid;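 active = pattern-corrected inhibition of lipid staining of at least 50% with the nuclear-stain viability signal not falling by more than 50%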;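 note: 0% = DMSO wells and 100% = triacsin C control wells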
# Beta cell apopt: blocks beta cell apoptosis; actives 0.8% (n = 300,000); INS-1E cytokine-induced death, ATP luminescence, 48 h; percent of positive-control rescue, neutral wells zero; protection from apoptosis, % (concentration not given with the values);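 active = Every replicate reaches about 75%, or at least half do and their mean reaches it too, limit read from the data; inconclusive = At least half of replicates reach the limit but their mean does not; inactive = Under half of replicates reach the limit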;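 note: 0% = cytokine-treated negative control wells and 100% = positive control rescue; higher means more ATP so stronger rescue from cytokine killing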
# A1 inh: inhibitors of the anti-apoptotic protein A1, read as caspase activation; MEF A1-2A-BIM cells, Caspase-Glo 3/7 luminescence, 3 h; percent of clofoctol response, vehicle zero; caspase activation, % (no concentration beside the values); actives 0.066% (n = 330,000);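 active = over half of replicate activation scores above 10%, or exactly half above 10 with the replicate mean above 10; inconclusive = replicate mean below 10 yet half the replicates above 10; inactive = over half of replicates below 10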
# Calb FLC: affects C. albicans growth with fluconazole. C. albicans CaCi-2 + fluconazole, Alamar Blue growth, 48 h. growth inhibition, % (concentration not given with the values). actives 0.57% (n = 300,000). AID 1979;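 active = growth inhibition above about 58% in most replicates, limit read from the data, passing the limit was not always enough; inconclusive = exactly half the replicates above a set limit; inactive = most replicates below a set limit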;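 note: all wells also contain fluconazole at 8 µg/ml as a sub-toxic cotreatment; 0% = median of DMSO wells and 100% = median of geldanamycin control wells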
# An asterisk follows results filed as active; ? = inconclusive; / = no result shown. Sampled rows, rich in hits. Any-hit rate of the full collection: about 3.1%.
SMILES,T cruzi inh,CSC inhib,H9c2 TAG inh,Beta cell apopt,A1 inh,Calb FLC
CCCn1c(N)c(N(CCOC)C(=O)c2cc(C)cc(C)c2)c(=O)[nH]c1=O,-3.3,-0.9,/,/,1.2,-6.4
COc1ccc(-c2sc3ccccc3c2C#CCO)cc1,-19.3,67.5,4.2,-5.4,0.9,2.0
COc1ccccc1N(C(=O)CCl)c1cn(C(C)=O)c2ccccc12,6.3,16.7,73.7*,4.8,0.4,2.8
O=C(Nc1ccc(Cl)cc1)Nc1nnc(-c2ccncc2)s1,-14.4,91.2*,/,98.8*,0.7,5.8
O=C(CCC(=O)N1CCOc2ccccc21)NCCCN1CCN(Cc2ccccc2)CC1,3.1,-12.6,8.2,-4.1,0.1,-9.1
CCOc1ccc(CN2CCN(Cc3cc4ccccc4[nH]3)CC2CCO)cc1 (stereo not given),59.9*,/,/,/,/,-11.0
O=[N+]([O-])c1cc(Cl)ccc1Sc1cccc2cccnc12,10.7,-2.8,/,8.0,-0.3,-1.5
CNc1oc(/C=C/c2cccc(OC)c2)nc1C#N,-3.1,18.0,3.2,-0.1,-3.5,11.6
CC(C)n1nnnc1SCC(=O)Nc1ccccc1F,9.1,-9.9,/,/,-0.4,3.2
CN1CCN(CC(=O)N2CCn3c4c(c5cc(C6CCCCC6)ccc53)CCCC42)CC1 (stereo not given),14.8,45.9,/,18.5,-0.1,110.6*
CC(C)NC(=O)COc1coc(CN2CCN(c3ccccc3F)CC2)cc1=O,-21.6,-5.2,/,-3.6,2.8,13.4
c1ccc(OCCNc2nc(NCC3CC3)nc3ccsc23)cc1,/,/,-20.8,/,/,/
CCc1ccc2[nH]c(=O)c(CN(Cc3ccccc3)C(=O)Nc3ccccc3OC)cc2c1,66.1*,18.2,/,10.9,0.4,2.3
COC(=O)c1c(NC(=O)c2ccc(C)c(S(=O)(=O)Nc3ccccc3C)c2)sc2c1CCCC2,-41.3,75.1*,/,-3.7,0.6,49.0
Cc1ccc(-c2nnn(CC(=O)N3c4ccccc4CCc4ccccc43)n2)cc1,57.8*,14.1,/,-6.5,-0.7,26.1
O=C(/C=C/c1ccncc1)c1ccc(NC(=O)c2ccccc2F)cc1,/,80.2*,/,-1.3,-1.4,/
CCCCOc1ccc(C(=O)NCC(=O)NC(C)CCc2ccccc2)cc1 (stereo not given),5.6,19.7,3.4,2.4,-1.6,3.9
COc1cc(OC)cc(-c2c(C#Cc3ccsc3)c3cc(-c4ccc5c(c4)OCCO5)ccc3n2C)c1,/,0.3,/,3.3,0.8,/
O=C(Nc1cccc(-c2nc3ccccc3[nH]2)c1)c1cccc(NC(=O)c2ccco2)c1,?,98.7*,/,55.6,-1.3,-0.9
Cn1c(C(=O)N2CCN(c3nc4ccccc4s3)CC2)cc2sccc21,1.9,/,/,-12.7,1.0,-2.6
C[C@@H]1CN([C@H](C)CO)S(=O)(=O)c2ccc(Br)cc2O[C@H]1CN(C)C(=O)C1CCCCC1,/,/,-1.3,/,/,/
Nc1nc(Cl)cc(N2CCC(c3cc(-c4ccc(Cl)cc4)n[nH]3)CC2)n1,58.2*,70.2,/,104.0*,-0.3,44.3
O=C(c1ccoc1)N1CCC2(CC1)Oc1ccc(F)cc1C(=O)C21CC(c2ccc(Cl)cc2)=NO1 (stereo not given),34.0,1.2,0.6,4.5,0.3,37.7
Cc1cc(NCCCN2CCOCC2)n2ncc(-c3ccccc3)c2n1,28.7,31.4,8.3,-7.4,-0.5,-7.7
Cc1ccc(-c2cc(C(F)F)n3ncc(C(=O)N4CCN(c5ccccn5)CC4)c3n2)cc1,60.1*,-17.6,15.5,6.4,0.2,-2.3
SMILES,T cruzi inh,CSC inhib,H9c2 TAG inh,Beta cell apopt,A1 inh,Calb FLC
CCOc1ccc(C2Nc3ccc4ccccc4c3-c3c2c(=O)oc2ccccc32)cc1 (stereo not given),65.7*,28.1,/,48.4,-0.6,-2.9
Cc1ccc2[nH]c(C)c(CCN(Cc3cccnc3)C(=S)NC(C)(C)C)c2c1,34.0,1.7,/,-0.3,0.1,6.6
Cc1ccc(C)c(Cn2nnc3c(=O)[nH]c(C(=O)NCc4ccco4)nc32)c1,7.8,/,/,-0.6,0.0,-0.3
CC(C)(C)NC(=O)NC(=O)COC(=O)c1ccc2c(c1)S(=O)(=O)N=C1CCCCCN12,-9.8,-21.1,/,-14.5,0.0,5.2
CN(C)CC(C(=O)c1ccccc1)c1ccccc1 (stereo not given),57.8*,54.2,65.2*,106.5*,-0.6,21.4
CCn1cc(CN2CCCC(C(=O)c3ccc(-c4ccccc4)cc3)C2)cn1 (stereo not given),65.0*,24.7,/,/,-0.6,?
CCn1c(C)nc2cc(-c3nc4n(n3)Cc3ccccc3-4)ccc21,11.3,92.2*,2.3,71.4,-11.1,13.0
Cc1ccc(Cl)cc1Nc1nc(-c2sc(NC(=O)c3ccco3)nc2C)cs1,16.8,62.6,9.3,-13.8,-0.4,7.6
Cc1ccccc1CC(=O)Nc1ccc(S(=O)(=O)N2CCN(C)CC2)cc1,-19.1,-13.7,-9.4,-3.7,-0.5,1.7
O=C(/C=C/c1ccco1)N(Cc1ccccc1F)C1CCS(=O)(=O)C1 (stereo not given),-6.0,/,/,/,/,-4.5
N#Cc1ccccc1S(=O)(=O)N1CCN(C(=O)C2COc3ccccc3O2)CC1 (stereo not given),/,-26.3,-14.3,1.3,1.0,/
COc1cccc(/C=N/NC(=O)c2cc(-c3ccccn3)nc3ccccc23)c1O,/,16.9,33.8,92.9*,-0.5,/
COc1ccc(C2CC(c3cccs3)=NN2C(=O)c2ccccc2)cc1OC (stereo not given),-6.3,-2.0,/,-6.2,0.0,-7.1
OCCN1CCN(C2Cc3cc(Cl)ccc3Sc3ccc(Cl)cc32)CC1 (stereo not given) (tested in a mixture with another compound),14.2,/,-9.8,100.5*,-0.5,1.9
COc1ccc2[nH]cc(CCNC(=O)CC[C@H]3O[C@@H](n4cc(C)c(=O)[nH]c4=O)C[C@@H]3O)c2c1,/,/,-2.3,/,/,/
O=c1[nH]c([N+](=O)[O-])nn1C(c1ccccc1)c1ccccc1,13.9,3.1,/,4.0,1.1,3.0
CCn1c(C)nc2cc(C(=O)OC(C(F)(F)C(F)F)C(F)(F)C(F)F)ccc21,20.7,37.0,/,104.1*,-1.6,1.5
CCN(CC)S(=O)(=O)c1ccc(OC)c(NC(=O)C2CC(=O)N(c3ccc4c(c3)OCCO4)C2)c1 (stereo not given),8.6,-11.7,-7.8,/,0.2,6.6
CCCCCCc1cc2cc(C(=O)Nc3cccc(OC)c3)c(=O)oc2cc1O,-9.4,/,/,99.0*,-0.9,-3.9
Cc1[nH]c2ccc(F)cc2c1CCN(Cc1cccnc1)C(=S)Nc1cccc(F)c1,64.7*,-4.1,1.8,-0.4,-0.7,25.0
CCCCn1c(N)c(N(Cc2ccccc2OC)C(=O)C(C)Oc2cccc(Cl)c2)c(=O)[nH]c1=O (stereo not given),/,/,3.8,/,/,/
COc1ccc(-c2cc(C(F)F)n3ncc(C(=O)N4CCN(C(=O)c5ccco5)CC4)c3n2)cc1,3.9,-0.2,20.9,/,0.0,-3.0
COC(=O)c1ccccc1S(=O)(=O)N1CCC(C(=O)NC2CCCCC2C)CC1 (stereo not given),/,-10.2,16.9,-3.2,0.2,/
Cc1ccc(S(=O)(=O)N2CCOCC2)cc1NC(=O)COC(=O)/C=C/c1ccco1,/,-14.9,19.8,-2.0,-0.2,/
